# HUVEC inhibit: inhibitors of HUVEC proliferation, primary screen, cell-based, 384-well. viability, % at 10 µM (by protocol). AID 648, 2007. CellTiter-Glo luminescence, 72 h; active compounds read low. 86,000 tested, 1.1% active;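 active means viability at or below 30%; inactive means viability above 30%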;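 further: 100% = median luminescence of DMSO-only cell control wells on each plate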
# Jurkat tox 60K: cytotoxicity toward Jurkat T cells, primary screen, cytotoxicity control, cell-based, Jurkat E6.1, 60K MLSMR library | Jurkat E6.1 viability, ATP luminescence, 48 h | 56,000 tested, 1.2% active | inhibition, % at 4 µM | AID 463, 2006;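 active means inhibition above the mean inhibition of all tested compounds plus 3 SD, cut at about 28% in these data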
# H69AR inhibit: proliferation blockers of H69AR lung cancer cells, primary screen, cell-based, human, 86K library; H69AR lung tumor viability, ATP luminescence, 72 h; active compounds read low; viability, % at 10 µM; 85,000 tested, 6% active; AID 598, 2007;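 active means viability at or below 40%; inactive means viability above 40%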;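 further: multidrug resistant small cell line overexpressing MRP-1 efflux transporter; 100% = mean luminescence of untreated control wells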
# Lung fibro prol: antiproliferative effect on LL 47 fibroblasts – human, LL 47 cells, CellTiter-Glo luminescence, primary screen | LL 47 human lung fibroblast viability, ATP luminescence; active compounds read low | viability, % at 10 µM | 85,000 tested, 1.1% active | AID 719, 2007;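 active means viability at or below 50% in the single dose screen; inactive means viability above 50%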;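 further: compound exposure lasted 72 h before the ATP readout; 100% = median luminescence of untreated cell-only wells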
#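 material = human LL 47 lung fibroblast cells | dosing = compounds added from tenfold dosing solution, 0.1% DMSO final | timing = overnight cell rest, 72 h compound treatment at 37 °C | measured by = CellTiter-Glo luminescence measuring cellular ATP | evaluation = % viability versus median cells-only luminescence | control set = cell-only wells, no compound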
# Starred values were filed as active, the others as inactive; nt = no result shown. Sampled rows, rich in hits. Any-hit rate of the full collection: about 6.6%.
SMILES,HUVEC inhibit,Jurkat tox 60K,H69AR inhibit,Lung fibro prol
COC(=O)C1=C(N)Oc2cc(C)n(CCN3CCOCC3)c(=O)c2C1c1cccnc1 (centres undefined),93.9,-6.8,89.0,100.5
Cc1ccc(C)c(S(=O)(=O)C(C#N)c2nc3ccccc3nc2N2CC(C)OC(C)C2)c1 (centres undefined),69.8,-5.2,38.6*,86.0
COC(=O)CC/C(O)=C1\C(=O)CC(C)(C)CC1=Nc1ccccc1OC,93.3,nt,28.6*,94.4
CCOc1ccc2[nH]c(=O)c(CN(Cc3cccs3)Cc3nnnn3C(C)(C)C)cc2c1,69.0,6.0,7.3*,67.1
COc1cc(C2Nc3ccc4ncccc4c3C3=C2C(=O)CCC3)cc(OC)c1O (centres undefined),58.7,71.1*,27.2*,56.2
COc1ccccc1N1CCN(c2cc(=O)n(Cc3ccc(F)cc3)c(=O)[nH]2)CC1,58.6,-6.3,29.7*,60.9
COc1ccc(N2C(=O)/C(=C/c3ccc([N+](=O)[O-])cc3)C=C2c2ccccc2)cc1,56.1,nt,20.6*,61.2
COc1ccc(Oc2ncc(CN3CCN(c4ccccc4)CC3)s2)cc1,97.9,nt,96.2,86.5
CC(=O)Nc1ccc(NC(=O)c2cc(C)nn2-c2ccccc2)cc1,111.4,5.3,88.7,105.3
CCOC(=O)N1CCC(N2Cc3cccc(C(=O)NCc4ccccn4)c3C2=O)CC1,104.2,0.9,68.4,93.7
CCOC(=O)NC(NCCc1ccccc1)(C(F)(F)F)C(F)(F)F,98.0,nt,12.2*,98.1
Cc1ccc(-c2nnc(CSc3nc(C(C)C)nc4sc(C)c(C)c34)o2)cc1,91.0,nt,103.0,105.0
CCc1c(C)c(C#N)c2nc3ccccc3n2c1NCCN(C)C,102.7,1.9,50.5,103.7
O=C(Nc1nc2ccccc2n1CCN1CCCCC1)C1CCCCC1,107.0,nt,30.6*,87.1
COc1ccc(N2C(=O)CC(Sc3ncn[nH]3)C2=O)c(OC)c1 (centres undefined),89.2,3.7,1.6*,86.5
C1=Nc2c(Nc3ccccc3)ncnc2Oc2ccccc21,70.2,-1.7,85.7,76.7
N#CC1=C(N)c2ccccc2CC12CCCCC2,78.6,nt,86.3,93.0
C/C(CCC12CC3CC(CC(C3)C1)C2)=N\NC(N)=S,65.8,nt,12.9*,72.7
COc1cccc(C2N(c3cccc(Cl)c3)C(=O)C3CCCN32)c1 (centres undefined),101.8,3.5,82.8,103.2
CCCN(CCC)C(=O)CC(c1ccccc1)c1cc(Br)ccc1O (centres undefined),65.6,nt,3.5*,80.2
COc1ccc(CCNC(=O)C2CCN(c3ccc(N4CCOCC4)nn3)CC2)c(OC)c1,104.5,nt,84.9,100.5
Cc1ccc2nc(NC(=O)CN3CCOCC3)sc2c1,106.1,-2.2,100.0,102.6
COc1ccc2c(c1)OC1(C)CC2C(C(=O)c2ccccc2OC)C(=O)N1 (centres undefined),97.7,-7.1,32.6*,97.1
COc1cc2[nH]c(=O)n(CCC(=O)N3CCN(c4cccc(C)c4C)CC3)c(=O)c2cc1OC,44.1,nt,2.4*,88.8
CCn1c2ccccc2c2nnc(SCCCn3c(=O)[nH]c4ccccc43)nc21,59.5,5.6,22.5*,92.9
SMILES,HUVEC inhibit,Jurkat tox 60K,H69AR inhibit,Lung fibro prol
COc1ccccc1-c1cc(C(=O)NCc2cccs2)no1,92.0,8.2,63.5,87.5
O=C(c1cc(-c2ccc(O)cc2)on1)N1CCc2ccccc2C1,88.5,44.8*,84.3,107.0
COc1ccc2c(CC(=O)OCC(=O)c3ccc(F)cc3)coc2c1,94.7,-3.4,106.0,101.9
Cc1cc2c(ccc3c2no[n+]3[O-])nn1,99.0,-0.7,36.7*,91.9
Cn1c(N2CCCCC2)nc2c1c(=O)n(Cc1cccc(Br)c1)c(=O)n2C,99.5,0.0,34.5*,98.2
COc1ccccc1-n1cnc2cc(NC(=O)c3ccco3)ccc21,72.8,nt,22.2*,89.3
CCCC(=O)Nc1cccc(-c2nc3cc(C)c(C)cc3o2)c1,49.0,-7.2,13.9*,111.4
CCOC(=O)c1sc(Nc2cccc(C)c2C)nc1C,71.3,nt,83.5,87.0
Nc1nnc(-c2cc3ccccc3oc2=O)s1,87.4,3.7,95.0,99.6
O=C(CC1CC2CCC1C2)OCC(=O)c1c[nH]c2ccccc12 (centres undefined),83.7,nt,70.7,106.6
Cn1c(=O)oc2cc(S(=O)(=O)N3CCCc4ccccc43)ccc21,47.7,91.4*,22.6*,50.2
O=[n+]1c2c(n([O-])c3ccccc31)CCCC2,84.4,nt,81.8,95.7
[O-][N+]1=c2ccc(Nc3ccccc3)cc2=NC12CCCCC2,4.6*,9.3,1.2*,12.9*
N#Cc1cc2c(nc1SCc1ccncc1)CCC2,104.5,14.6,89.2,96.8
COc1ccc(-c2noc(-c3ccccc3C(=O)Nc3cccnc3)n2)cc1,87.3,-1.2,75.5,94.5
CCCN1Cc2cccc(C(=O)Nc3ccc(N4CCN(CC)CC4)cc3)c2C1=O,84.0,-7.7,22.2*,103.2
CC1(C)NC(=O)N(CCOCCOc2ccc3ccccc3c2Br)C1=O,78.1,nt,32.5*,89.5
O=C(NC(Cc1ccc2c(c1)OCO2)C(=O)NC(Cc1ccccc1)C(=O)O)c1ccccc1 (centres undefined),103.3,nt,74.3,104.5
Cc1oc(-c2ccccc2Cl)nc1CSCC(=O)N1CCCC1,88.6,38.6*,91.6,91.7
Cc1ccc(Nc2cc(C)nn2-c2nc(C)cc(=O)[nH]2)cc1,30*,94*,1.4*,4.5*
CCn1c2ccccc2c2cc(/C=N/n3cnnc3)ccc21,109.2,2.5,74.0,80.0
COc1ccc(CCn2c(N3CCN(Cc4ccccc4)CC3)nc3c2c(=O)[nH]c(=O)n3C)cc1,84.6,2.4,33.4*,98.3
CCOC(=O)c1cnn(Cc2ccccc2)c1N,91.8,nt,92.4,96.8
COc1ccc(CNc2cc(C)nc3ncnn23)c(OC)c1,84.8,79.8*,81.3,96.4
CCOC(=O)C(C)Oc1cccc2c(=O)n(CC(=O)Nc3ccc4c(c3)OCCO4)ccc12 (centres undefined),82.8,-2.6,82.0,93.8
Cc1ccc(-c2ccccc2NC(=O)CCl)o1,83.8,nt,0.1*,99.4
COCCNC(=O)C(C)OC(=O)c1cc2occc2n1C (centres undefined),94.3,1.2,97.9,101.8
CCN(CCCNC(=O)CN1C(=O)COc2ccccc21)c1cccc(C)c1,107.2,nt,92.5,104.7
